The subject of one assay is Prunus dulcis. Put plainly: Inhibition of almond beta-glucosidase at 25 uM after 10 mins. The gist of the method: (§1)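 Enzyme 12.5 mU per sample in buffer: β-glucosidase, 50 mM sodium citrate pH 5.0; α-mannosidase, 10 mM sodium acetate pH 4.5; α-galactosidase, 50 mM potassium phosphate pH 6.5. Compound in DMSO at 25 µM, preincubated 5 min at 37 °C; substrate added at 80 μM final; stopped after 10 min with 1 M Na2CO3. Absorbance compared with DMSO control; triplicate.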

For assay [1], the target named is Alpha-galactosidase (Coffea arabica) (UniProt Q42656). In words: Inhibition of green coffee bean alpha-galactosidase at 25 uM after 10 mins. Summed up:
as §1

In the next assay the test system is SH-SY5Y. Put plainly: Cytotoxicity against human SH-SY5Y cells after 2 hrs by MTT assay. The class given is functional, cell-based. Summed up: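 SH-SY5Y neuroblastoma cells exposed to compound at 5 μM and at a second concentration for 2 h. MTT (5 mg/mL in DMEM + 10% FBS) then added, 4 h at 37 °C. Supernatant removed, formazan dissolved in DMSO, absorbance read at 540 nm. Sextuplicate, repeated twice.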

Assay [2] in a line: Inhibition of Saccharomyces cerevisiae alpha-glucosidase after 10 mins. Summed up: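 Yeast α-glucosidase, 25 mU/mL final, in 10 mM phosphate buffer pH 7.28, preincubated with test compound (DMSO) 5 min at 37 °C. p-NPG substrate 80 μM final; stopped after 10 min with 0.5 M Na2CO3; 4-nitrophenol read at 400 nm against DMSO control. Eight concentrations; triplicate, at least two runs; IC50 taken graphically from percent activity vs log concentration.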

The subject of the next assay is Canavalia ensiformis. In words: Inhibition of Canavalia ensiformis alpha-mannosidase at 25 uM after 10 mins. The gist of the method:
as §1

SMILES strings stand for the structures. Activity calls are given as the source filed them. The calls are words filed in the database; no cut-off is given here.

In ChEMBL document CHEMBL1212886, “New N-(phenoxydecyl)phthalimide derivatives displaying potent inhibition activity towards alpha-glucosidase” (Bioorg Med Chem, 2010) one finds inhibition and IC50 data, which are given here for 38 molecules.

Alpha-galactosidase (Coffea arabica), sequence (Q42656 16-378 limits assumed): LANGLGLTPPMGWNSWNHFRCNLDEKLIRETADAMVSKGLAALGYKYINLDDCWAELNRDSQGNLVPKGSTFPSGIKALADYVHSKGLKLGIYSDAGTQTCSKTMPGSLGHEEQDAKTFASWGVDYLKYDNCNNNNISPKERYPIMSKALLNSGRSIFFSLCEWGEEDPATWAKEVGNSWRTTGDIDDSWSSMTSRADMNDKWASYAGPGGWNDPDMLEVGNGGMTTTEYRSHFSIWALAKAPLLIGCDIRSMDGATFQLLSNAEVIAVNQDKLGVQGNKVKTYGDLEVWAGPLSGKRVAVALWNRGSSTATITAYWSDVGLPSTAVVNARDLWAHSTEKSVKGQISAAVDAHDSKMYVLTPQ

By IC50 is commonly meant the midpoint of a concentration-inhibition curve. Higher therefore signals weaker potency in that assay. As for `O=C1c2ccccc2C(=O)N1CCCCCCCCCCOc1ccc(Cl)cc1[N+](=O)[O-]`, the inhibition result (in the assay on Prunus dulcis; in assay [1]; with SH-SY5Y; in the assay on Canavalia ensiformis) was “inactive” each time. The molecule further had an IC50 in assay [2] of 475 nM.

For the molecule `Cc1cccc(C)c1OCCCCCCCCCCN1C(=O)c2ccccc2C1=O`, half-maximal inhibition in assay [2] (IC50) required 3250 nM.

In assay [2], `O=C1c2ccccc2C(=O)N1CCCCCCOc1ccccc1` came in with an IC50 of 10300 nM.

In turn, `O=C1c2ccccc2C(=O)N1CCCCCCCCCOc1ccccc1` gave an IC50 in assay [2] of 3040 nM.

In the case of `O=C1c2ccccc2C(=O)N1CCOc1ccccc1`, the IC50 in assay [2] was found to be 296000 nM. This IC50 is about 97-fold higher than that of the molecule before.

`O=C1c2ccccc2C(=O)N1CCCCCCCCOc1ccccc1`: the IC50 in assay [2] worked out at 6500 nM.

`O=C1c2ccccc2C(=O)N1CCCCOc1ccccc1` displayed an IC50 in assay [2] of 33000 nM.

Consider `O=C1c2ccccc2C(=O)N1CCCOc1ccc(Cl)c(Cl)c1`, for which, in assay [2], inhibition was half-maximal at 7550 nM (IC50).

`O=C1c2ccccc2C(=O)N1CCCCCCCCCCOc1ccc(C(F)(F)F)cc1` registered an IC50 in assay [2] of 830 nM.

Take `Cc1cc(Cl)ccc1OCCCN1C(=O)c2ccccc2C1=O`: half-maximal inhibition in assay [2] (IC50) was put at 8900 nM.

The molecule `Cc1cc([N+](=O)[O-])cc(C)c1OCCCCCCCCCCN1C(=O)c2ccccc2C1=O` registered an IC50 in assay [2] of 1320 nM.

Molecule `O=C1c2ccccc2C(=O)N1CCCCCCCCCCOc1ccc(C(F)(F)F)cc1[N+](=O)[O-]` gave an IC50 in assay [2] of 1310 nM.

The molecule `O=C1c2ccccc2C(=O)N1CCCCCCCCCCOc1ccccc1` had an IC50 in assay [2] of 2500 nM.

Take `Cc1cc(Cl)cc(C)c1OCCN1C(=O)c2ccccc2C1=O`: the midpoint of inhibition in assay [2], the IC50, lay at 13000 nM.

For the molecule `O=C1c2ccccc2C(=O)N1CCCCCCCCCCOc1ccc(Cl)cc1`, it took 1200 nM to reach half-maximal inhibition in assay [2] (IC50).

For `Cc1cc(Cl)cc(C)c1OCCCCCCCCCCN1C(=O)c2ccccc2C1=O`, the midpoint of inhibition in assay [2], the IC50, lay at 1340 nM.

As for `O=C1c2ccccc2C(=O)N1CCCCCCCCCCOc1cc(Cl)c(Cl)cc1[N+](=O)[O-]`, the inhibition entry (in the assay with Prunus dulcis; in assay [1]; with SH-SY5Y; with Canavalia ensiformis) was “inactive” in each case. Further, it took 520 nM to reach half-maximal inhibition in assay [2] (IC50).

In assay [2], `O=C1c2ccccc2C(=O)N1CCCCCCCCCCOc1ccc([N+](=O)[O-])c(C(F)(F)F)c1` showed an IC50 of 830 nM. That is a sub-micromolar value.

As to `Cc1ccc(Cl)cc1OCCCCCCCCCCN1C(=O)c2ccccc2C1=O`, the midpoint of inhibition in assay [2], the IC50, lay at 910 nM. This IC50 and that of the molecule before are within 1.5-fold of each other.

`O=C1c2ccccc2C(=O)N1CCCOc1ccccc1` registered an IC50 in assay [2] of 240000 nM.

On to `O=C1c2ccccc2C(=O)N1CCCCCOc1ccccc1`, for which the IC50 in assay [2] was determined as 20200 nM.

Molecule `O=C1c2ccccc2C(=O)N1CCCCCCCCCCOc1cccc([N+](=O)[O-])c1` registered a concentration for half-maximal inhibition (IC50) in assay [2] of 1080 nM.

Turning to `O=C1c2ccccc2C(=O)N1CCCCCCCCCCOc1c(Cl)cc(Cl)cc1[N+](=O)[O-]`, the inhibition entry (with Prunus dulcis; in assay [1]; with SH-SY5Y; in the assay on Canavalia ensiformis) was “inactive” in each case. In assay [2], this molecule showed an IC50 of 750 nM.

For the molecule `Cc1cc([N+](=O)[O-])c(Cl)cc1OCCCCCCCCCCN1C(=O)c2ccccc2C1=O`, the inhibition entry (in the assay with Prunus dulcis; in assay [1]; in the assay on SH-SY5Y; with Canavalia ensiformis) was “inactive” throughout. This molecule also came in with an IC50 in assay [2] of 650 nM.

In assay [2], `O=C1c2ccccc2C(=O)N1CCCCCCCCCCOc1ccc([N+](=O)[O-])cc1[N+](=O)[O-]` registered an IC50 of 970 nM.

On to `Cc1ccc(OCCCCCCCCCCN2C(=O)c3ccccc3C2=O)cc1`, for which the IC50 in assay [2] amounted to 2100 nM.

In assay [2], `Cc1cc(Cl)ccc1OCCN1C(=O)c2ccccc2C1=O` came in with an IC50 of 14800 nM. Against the preceding molecule, the IC50 is about 7-fold higher.

With `Cc1cc(Cl)c([N+](=O)[O-])c(C)c1OCCCCCCCCCCN1C(=O)c2ccccc2C1=O`, in assay [2], the midpoint of inhibition, the IC50, lay at 3600 nM. Against the preceding molecule, the IC50 is about 4.1-fold lower.

`O=C1c2ccccc2C(=O)N1CCCOc1cccc(Cl)c1Cl` showed an IC50 in assay [2] of 15000 nM. This IC50 lies about 4.2-fold higher than the previous one.

The molecule `O=C1c2ccccc2C(=O)N1CCCCCCCCCCOc1ccc(Cl)c(Cl)c1` came in with an IC50 in assay [2] of 1000 nM. This IC50 is about 15-fold lower than that of the molecule before.

In assay [2], `Cc1cc(Cl)cc(C)c1OCCCN1C(=O)c2ccccc2C1=O` came in with a concentration for half-maximal inhibition (IC50) of 9500 nM.

`O=C1c2ccccc2C(=O)N1CCCCCCCCCCOc1cccc(Cl)c1` came in with an IC50 in assay [2] of 1090 nM.

`O=C1c2ccccc2C(=O)N1CCCCCCCCCCOc1ccccc1[N+](=O)[O-]`: the IC50 in assay [2] came to 1780 nM.

Molecule `O=C1c2ccccc2C(=O)N1CCOc1ccc(Cl)cc1` yielded an IC50 in assay [2] of 94000 nM. This IC50 lies about 53-fold higher than the previous one.

In turn, `O=C1c2ccccc2C(=O)N1CCCOc1ccc(Cl)cc1` displayed a half-maximal inhibitory concentration (IC50) in assay [2] of 59000 nM. This IC50 is about 1.6-fold lower than that of the molecule before.

The molecule `OC[C@H]1NC[C@H](O)[C@@H](O)[C@@H]1O` [DUVOGLUSTAT] registered an IC50 in assay [2] of 52000 nM.

Consider `O=C1c2ccccc2C(=O)N1CCCCCCCCCCOc1ccc(Cl)cc1Cl`, for which 1190 nM corresponded to half-maximal inhibition in assay [2] (IC50).

As for `O=C1c2ccccc2C(=O)N1CCCCCCCCCCOc1ccc([N+](=O)[O-])cc1`, in assay [2], the IC50 is 860 nM.
